ChEMBL document CHEMBL1124441, “Synthesis of congeners and prodrugs. 3. Water-soluble prodrugs of taxol with potent antitumor activity” (1989)

What was measured:
Format in all cases: functional, Mus musculus
Details in all cases: route intraperitoneal
[1] = tested on: B16; assay: Difference in body weight in grams between test and control animals at a dose of 50 mg/kg intraperitoneally
Summary of the method: (§1)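 B16 melanoma system: 10⁶ tumor cells inoculated ip on day 0. Drug given ip once daily for 9 days (Q01Dx09) starting day 1, dose as mg/kg body weight per injection. Read-out is the body-weight difference in grams, treated minus control animals. Early deaths, taken as toxicity, are scored on day 4.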

[2] = tested on: B16; assay: Difference in body weight in grams between test and control animals at a dose of 6.25 mg/kg intraperitoneally; summary of the method: as §1
[3] = tested on: B16; assay: Antitumor activity in B16 Melanoma system animals is indicated by survivors on day 4 at a dose of 12.5 mg/kg intraperitoneally
Summary of the method: (§2)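 B16 melanoma, 10^6 cells inoculated ip on day 0. Ip treatment started day 1, schedule Q01Dx09 (one dose daily for 9 days). The score is live animals on day 4 over total animals; early deaths are taken as drug toxicity.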

[4] = tested on: B16; assay: Antitumor activity in B16 Melanoma system animals is indicated by survivors on day 4 at a dose of 25 mg/kg intraperitoneally; summary of the method: as §2
[5] = tested on: B16; assay: Difference in body weight in grams between test and control animals at a dose of 25 mg/kg intraperitoneally; summary of the method: as §1
[6] = tested on: B16; assay: Percent of median lifetime of test animals divided by the median lifetime of control animals at a dose of 25 mg/kg intraperitoneally
Summary of the method: (§3)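 B16 melanoma inoculated ip (10⁶ cells) on day 0. Daily ip treatment for 9 days (Q01Dx09) begins day 1, dosed per injection in mg/kg. %T/C is the median lifespan of treated animals divided by that of tumored untreated controls, ×100. Cures are animals alive on the last test day. Toxic deaths are assessed on day 4.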

[7] = tested on: B16; assay: Percent of median lifetime of test animals divided by the median lifetime of control animals at a dose of 50 mg/kg intraperitoneally; summary of the method: as §3
[8] = tested on: B16; assay: Percent of median lifetime of test animals divided by the median lifetime of control animals at a dose of 6.25 mg/kg intraperitoneally; summary of the method: as §3
[9] = tested on: B16; assay: Difference in body weight in grams between test and control animals at a dose of 12.5 mg/kg intraperitoneally; summary of the method: as §1
[10] = tested on: B16; assay: Antitumor activity in B16 Melanoma system animals is indicated by survivors on day 4 at a dose of 50 mg/kg intraperitoneally; summary of the method: as §2
[11] = tested on: B16; assay: Antitumor activity in B16 Melanoma system animals is indicated by survivors on day 4 at a dose of 6.25 mg/kg intraperitoneally; summary of the method: as §2
[12] = tested on: B16; assay: Percent of median lifetime of test animals divided by the median lifetime of control animals at a dose of 12.5 mg/kg intraperitoneally; summary of the method: as §3
[13] = tested on: B16; assay: Difference in body weight in grams between test and control animals at a dose of 49 mg/kg intraperitoneally
Summary of the method: (§4)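 B16 melanoma, 10^6 cells ip on day 0, then ip dosing from day 1, once daily for 9 days (Q01Dx09). The value is the body-weight difference in grams, treated minus tumored control animals.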

[14] = tested on: B16; assay: Difference in body weight in grams between test and control animals at a dose of 6.13 mg/kg intraperitoneally; summary of the method: as §4
[15] = tested on: B16; assay: Antitumor activity in B16 Melanoma system animals is indicated by survivors on day 4 at a dose of 12.25 mg/kg intraperitoneally; summary of the method: as §2
[16] = tested on: B16; assay: Antitumor activity in B16 Melanoma system animals is indicated by survivors on day 4 at a dose of 24.5 mg/kg intraperitoneally; summary of the method: as §2
[17] = tested on: B16; assay: Antitumor activity in B16 Melanoma system animals is indicated by survivors on day 4 at a dose of 49 mg/kg intraperitoneally; summary of the method: as §2
[18] = tested on: B16; assay: Difference in body weight in grams between test and control animals at a dose of 24.5 mg/kg intraperitoneally; summary of the method: as §4
[19] = tested on: B16; assay: Percent of median lifetime of test animals divided by the median lifetime of control animals at a dose of 24.5 mg/kg intraperitoneally
Summary of the method: (§5)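 B16 melanoma, 10^6 cells ip on day 0, ip treatment from day 1, Q01Dx09 (single dose daily for 9 days). %T/C is median lifetime of treated over untreated tumored controls, times 100. Early deaths are assessed on day 4 for toxicity. Cures are animals alive on the last test day.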

[20] = tested on: B16; assay: Percent of median lifetime of test animals divided by the median lifetime of control animals at a dose of 49 mg/kg intraperitoneally; summary of the method: as §5
[21] = tested on: B16; assay: Percent of median lifetime of test animals divided by the median lifetime of control animals at a dose of 6.13 mg/kg intraperitoneally; summary of the method: as §5
[22] = tested on: B16; assay: Difference in body weight in grams between test and control animals at a dose of 12.25 mg/kg intraperitoneally; summary of the method: as §4
[23] = tested on: B16; assay: Antitumor activity in B16 Melanoma system animals is indicated by survivors on day 4 at a dose of 6.13 mg/kg intraperitoneally; summary of the method: as §2
[24] = tested on: B16; assay: Percent of median lifetime of test animals divided by the median lifetime of control animals at a dose of 12.25 mg/kg intraperitoneally; summary of the method: as §5

Structure (SMILES): CC(=O)OC1C(=O)[C@@]2(C)[C@H]([C@H](OC(=O)c3ccccc3)[C@]3(O)CC(OC(=O)C(OC(=O)CCC(=O)O)C(NC(=O)c4ccccc4)c4ccccc4)C(C)=C1C3(C)C)[C@]1(OC(C)=O)CO[C@@H]1C[C@@H]2O.CNC[C@H](O)[C@@H](O)[C@H](O)[C@H](O)CO (some centres undefined)
- Weight difference [1]: -0.6 g
- Weight difference [2]: -0.2 g
- Activity [3]: 10
- Activity [4]: 10
- Weight difference [5]: 0.3 g
- T/C [6]: 176%
- T/C [7]: 241%
- T/C [8]: 125%
- Weight difference [9]: 0.3 g
- Activity [10]: 10
- Activity [11]: 10
- T/C [12]: 134%

Structure (SMILES): CC(=O)OC1C(=O)[C@@]2(C)[C@H]([C@H](OC(=O)c3ccccc3)[C@]3(O)CC(OC(=O)C(OC(=O)CCCC(=O)[O-])C(NC(=O)c4ccccc4)c4ccccc4)C(C)=C1C3(C)C)[C@]1(OC(C)=O)CO[C@@H]1C[C@@H]2O.[Na+] (some centres undefined)
- Weight difference [13]: 0.8 g
- Weight difference [14]: 0.4 g
- Activity [15]: 8
- Activity [16]: 7
- Activity [17]: 7
- Weight difference [18]: 1.5 g
- T/C [19]: 225%
- T/C [20]: 339%
- T/C [21]: 159%
- Weight difference [22]: 0.6 g
- Activity [23]: 8
- T/C [24]: 192%
